From ChEMBL document CHEMBL1127078, “Fluorocyclopropyl quinolones. 1. Synthesis and structure-activity relationships of 1-(2-fluorocyclopropyl)-3-pyridonecarboxylic acid antibacterial agents” (J Med Chem, 1993)
Values after ≈ are worked out from the molar mass of the structure shown.

What was measured:
[1] = test system: Staphylococcus epidermidis; assay: Tested for minimum inhibitory concentration against Staphylococcus epidermidis 56556; assay type: functional
In short: (§1)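 Twofold broth microdilution in Mueller-Hinton broth, inoculum approximately 10^6 cfu/mL. Plates incubated 18 h at 37 °C. MIC taken as the lowest concentration preventing visible bacterial growth.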

[2] = test system: Streptococcus pyogenes; assay: Tested for minimum inhibitory concentration against Streptococcus pyogenes G-36; assay type: functional; in short: as §1
[3] = test system: Enterococcus faecalis; assay: Tested for minimum inhibitory concentration against Enterococcus faecalis ATCC 19433; assay type: functional; in short: as §1
[4] = test system: Pseudomonas aeruginosa; assay: Tested for minimum inhibitory concentration against Pseudomonas aeruginosa 32121; assay type: functional; in short: as §1
[5] = test system: Staphylococcus aureus; assay: Tested for minimum inhibitory concentration against Staphylococcus aureus Smith; assay type: functional; in short: as §1
[6] = test system: Staphylococcus aureus; assay: Tested for minimum inhibitory concentration against Staphylococcus aureus 209P; assay type: functional; in short: as §1
[7] = test system: Klebsiella pneumoniae; assay: Tested for minimum inhibitory concentration against Klebsiella pneumoniae; assay type: functional; in short: as §1
[8] = test system: Proteus vulgaris; assay: Tested for minimum inhibitory concentration against Proteus vulgaris 08601; assay type: functional; in short: as §1
[9] = test system: Enterobacter cloacae; assay: (§2) Tested for minimum inhibitory concentration against Enterobacter cloacae 03400; assay type: functional; in short: as §1
[10] = test system: Escherichia coli; assay: Tested for minimum inhibitory concentration against Escherichia coli NIHJ; assay type: functional; in short: as §1
[11] = Partition coefficient of the compound; assay type: ADME; conditions: CHCl3-0.1 M phosphate buffer (pH 7.4)
In short: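 Shake-flask distribution between CHCl3 and 0.1 M sodium phosphate buffer pH 7.4, each phase presaturated with the other. About 1–2 mg sample dissolved in the aqueous phase and its UV maximum absorbance recorded. Equal 10 mL volumes shaken 30 min at room temperature, then left 1 h to separate. Aqueous-layer UV maximum re-read. P' calculated as a ratio of the absorbance readings.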

[12] = test system: Escherichia coli; assay: Tested for minimum inhibitory concentration against Escherichia coli KL-16; assay type: functional; in short: as §1
[13] = target: DNA gyrase (Escherichia coli) (UniProt P0AES6+P0AES4); assay: Dose required to inhibit DNA gyrase in Escherichia coli; assay type: protein-complex assay
[14] = test system: Enterobacter cloacae; assay: as §2; assay type: functional; remark: listed apart in the source
[15] = Proteus vulgaris, read-out: MIC
[16] = Escherichia coli, read-out: MIC
[17] = Klebsiella pneumoniae, read-out: MIC
[18] = Staphylococcus aureus, read-out: MIC
[19] = Staphylococcus epidermidis, read-out: MIC
[20] = Enterococcus faecalis, ATCC 19433, read-out: MIC
[21] = Pseudomonas aeruginosa, read-out: MIC

Row | MIC [1] [µg/mL] | MIC [2] [µg/mL] | MIC [3] [µg/mL] | MIC [4] [µg/mL] | MIC [5] | MIC [6] [µg/mL] | MIC [7] | MIC [8, 15] [µg/mL] | MIC [7, 17] [µg/mL] | Compound | also measured
1 | 0.2 (≈ 0.524 µM) | 1.56 (≈ 4.09 µM) | 0.78 (≈ 2.05 µM) | 0.1 (≈ 0.262 µM) | <=0.05 ug ml-1 | 0.1 (≈ 0.262 µM) | <=0.05 ug ml-1 | – | – | C[C@H]1CN(c2c(F)cc3c(=O)c(C(=O)O)cn(C4CC4F)c3c2F)CCN1 (stereo in doubt; 32) | –
2 | 3.13 (≈ 8.21 µM) | 50 (≈ 131 µM) | 12.5 (≈ 32.8 µM) | 0.39 (≈ 1.02 µM) | 0.78 µg/mL (≈ 2.05 µM) | 1.56 (≈ 4.09 µM) | – | ≤ 0.05 | 0.1 (≈ 0.262 µM) | C[C@H]1CN(c2c(F)cc3c(=O)c(C(=O)O)cn(C4CC4F)c3c2F)CCN1 (stereo in doubt; 33) | MIC [9]: ≤ 0.05 µg/mL; MIC [10, 16]: ≤ 0.05 µg/mL
3 | 0.2 (≈ 0.524 µM) | 0.78 (≈ 2.05 µM) | 0.78 (≈ 2.05 µM) | 0.1 (≈ 0.262 µM) | ≤ 0.05 µg/mL | 0.1 (≈ 0.262 µM) | – | – | 0.1 (≈ 0.262 µM) | C[C@@H]1CN(c2c(F)cc3c(=O)c(C(=O)O)cn(C4CC4F)c3c2F)CCN1 (stereo in doubt; 34) | MIC [8]: <=0.05 ug ml-1; MIC [9]: ≤ 0.05 µg/mL; MIC [10, 16]: ≤ 0.05 µg/mL
4 | 3.13 (≈ 8.21 µM) | 50 (≈ 131 µM) | 12.5 (≈ 32.8 µM) | 0.78 (≈ 2.05 µM) | – | 1.56 (≈ 4.09 µM) | 0.2 µg/mL (≈ 0.524 µM) | – | – | C[C@@H]1CN(c2c(F)cc3c(=O)c(C(=O)O)cn(C4CC4F)c3c2F)CCN1 (stereo in doubt; 35) | MIC [8]: 0.2 µg/mL (≈ 0.524 µM); MIC [5, 18]: 0.78 µg/mL (≈ 2.05 µM)
5 | 0.39 (≈ 1.07 µM) | 6.25 (≈ 17.2 µM) | 1.56 (≈ 4.28 µM) | 0.2 (≈ 0.549 µM) | 0.2 µg/mL (≈ 0.549 µM) | 0.39 (≈ 1.07 µM) | 0.2 µg/mL (≈ 0.549 µM) | – | – | CN1CCN(c2nc3c(cc2F)c(=O)c(C(=O)O)cn3C2CC2F)CC1 (stereo in doubt; 36) | MIC [8]: 0.2 µg/mL (≈ 0.549 µM)
6 | 1.56 (≈ 4.28 µM) | 25 (≈ 68.6 µM) | 25 (≈ 68.6 µM) | 0.78 (≈ 2.14 µM) | 0.78 µg/mL (≈ 2.14 µM) | 1.56 (≈ 4.28 µM) | – | 0.2 (≈ 0.549 µM) | 0.2 (≈ 0.549 µM) | CN1CCN(c2nc3c(cc2F)c(=O)c(C(=O)O)cn3C2CC2F)CC1 (stereo in doubt; 37) | MIC [9]: ≤ 0.05 µg/mL; MIC [10, 16]: ≤ 0.05 µg/mL
7 | 0.2 (≈ 0.55 µM) | – | – | 0.1 (≈ 0.275 µM) | – | – | <=0.05 ug ml-1 | – | – | CN1CCN(c2cc3c(cc2F)c(=O)c(C(=O)O)cn3[C@@H]2C[C@@H]2F)CC1 (stereo in doubt; 38) [listing 1 of 2 here] | P' [11]: 7.3; MIC [12]: 0.025 µg/mL (≈ 0.0688 µM)
8 | – | – | – | – | – | – | – | – | – | CN1CCN(c2cc3c(cc2F)c(=O)c(C(=O)O)cn3[C@@H]2C[C@@H]2F)CC1 (stereo in doubt; 38) [listing 2 of 2 here] | ID50 [13]: 0.18 µg/mL (≈ 0.495 µM)
9 | – | – | – | – | – | – | – | ≤ 0.05 | 0.1 (≈ 0.275 µM) | CN1CCN(c2cc3c(cc2F)c(=O)c(C(=O)O)cn3[C@@H]2C[C@@H]2F)CC1 (stereo in doubt; 39) [listing 1 of 2 here] | MIC [1, 19]: 0.2 µg/mL (≈ 0.55 µM); MIC ([2]; Streptococcus pyogenes, read-out: MIC): 1.56 µg/mL (≈ 4.29 µM); P' [11]: 7; MIC [3, 20]: 0.78 µg/mL (≈ 2.15 µM); MIC [12, 16]: 0.05 µg/mL (≈ 0.138 µM); MIC [14]: ≤ 0.05 µg/mL; MIC [4, 21]: 0.2 µg/mL (≈ 0.55 µM); MIC [5, 18]: ≤ 0.05 µg/mL; MIC [10]: ≤ 0.05 µg/mL; MIC [6, 18]: 0.1 µg/mL (≈ 0.275 µM)
10 | – | – | – | – | – | – | – | – | – | CN1CCN(c2cc3c(cc2F)c(=O)c(C(=O)O)cn3[C@@H]2C[C@@H]2F)CC1 (stereo in doubt; 39) [listing 2 of 2 here] | ID50 [13]: 0.34 µg/mL (≈ 0.936 µM)

Row | Compound | MIC [1] [µg/mL] | MIC [2] [µg/mL] | MIC [3] [µg/mL] | MIC [4] [µg/mL] | MIC [5] | MIC [6] [µg/mL] | MIC [7] | MIC [8, 15] [µg/mL] | MIC [7, 17] [µg/mL] | also measured
11 | O=C(O)c1cn(C2CC2)c2cc(N3CCNCC3)c(F)cc2c1=O [CIPROFLOXACIN] | – | – | – | – | – | – | – | ≤ 0.05 | ≤ 0.05 | MIC [1, 19]: 0.2 µg/mL (≈ 0.604 µM); MIC [3, 20]: 0.78 µg/mL (≈ 2.35 µM); MIC [12, 16]: 0.025 µg/mL (≈ 0.0754 µM); ID50 [13]: 0.13 µg/mL (≈ 0.392 µM); MIC [4, 21]: ≤ 0.05 µg/mL; MIC [5, 18]: ≤ 0.05 µg/mL; MIC [10]: ≤ 0.05 µg/mL; MIC [6, 18]: 0.1 µg/mL (≈ 0.302 µM)
